Screens (PubChem BioAssay)
APOBEC3G inh – APOBEC3G DNA deaminase inhibitors, primary screen, biochemical, fluorescence, single-stranded DNA substrate, uHTS; recombinant A3G, ssDNA deamination FAM/TAMRA fluorescence; inhibition, % at 20 µM; 330,000 compounds, 0.28% hits; AID 493012, 2011;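 active means inhibition of at least 40% at 20 µM, with no more than 30% in the related APOBEC3A deaminase screen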;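 further: plate controls were DMSO wells with A3G for no effect and wells lacking A3G enzyme for full effect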
ASAP1 GAP inh – inhibitors of human ASAP1 ArfGAP activity, primary screen, biochemical, fluorescence polarization | 360,000 compounds, 0.19% hits | inhibition, % at 16.5 µM | Arf-GAP with SH3 domain, ANK repeat and PH domain-containing protein 1 (Homo sapiens), … | ASAP1-stimulated ARF1 GTP hydrolysis, GDP FP detection; in the data active means inhibition above about 25%;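 further: 0% = vehicle with enzyme and substrate and 100% = no enzyme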
Target sequence (Q9ULH1 325-724 limits assumed): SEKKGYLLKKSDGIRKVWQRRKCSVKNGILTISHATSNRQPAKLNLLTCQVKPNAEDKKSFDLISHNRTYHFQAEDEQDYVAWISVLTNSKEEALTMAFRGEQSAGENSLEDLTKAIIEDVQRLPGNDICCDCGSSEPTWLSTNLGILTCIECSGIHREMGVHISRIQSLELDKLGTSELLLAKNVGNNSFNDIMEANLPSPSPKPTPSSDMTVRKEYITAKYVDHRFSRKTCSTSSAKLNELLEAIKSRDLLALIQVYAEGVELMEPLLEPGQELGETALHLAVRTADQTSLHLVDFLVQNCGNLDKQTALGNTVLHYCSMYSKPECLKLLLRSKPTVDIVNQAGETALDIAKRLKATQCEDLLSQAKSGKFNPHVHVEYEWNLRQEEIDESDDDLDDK
APOBEC3A inh – APOBEC3A ssDNA deaminase inhibitors, primary screen, selectivity assay for APOBEC3G inhibitor project, biochemical, FAM/TAMRA oligo cleavage fluorescence | DNA dC->dU-editing enzyme APOBEC-3A (Homo sapiens), P31941 | recombinant A3A, FAM/TAMRA ssDNA deamination fluorescence | inhibition, % at 20 µM | 330,000 compounds, 0.41% hits;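 active means at least 40% inhibition at 20 µM here, with at most 30% in a related deaminase screen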;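 further: plate controls were A3A with DMSO for no effect and wells lacking A3A enzyme for full effect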
Statin myotox sup – suppressors of statin myotoxicity in C2C12 myotubes, primary screen, cell-based, single point, plate reader; C2C12 myotubes + simvastatin, ATP luminescence, 48 h; scaled: DMSO 0, geranylgeraniol control 100; rescue of ATP level, % at 7.49 µM; 330,000 compounds, 0.78% hits; AID 602340, 2012;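 active means mean ATP rescue above about 67%, or every replicate alone reaching that limit, limit read from the data, passing the limit was not always enough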;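 further: myotubes were challenged with 10 µM simvastatin during compound exposure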
Mot1-301 SUMO – yeast Mot1-301 growth rescue at high temperature, primary screen, SUMOylation pathway inhibitor project, S. cerevisiae, ATP luminescence, 38.5C. growth rescue, % at 18.8 µM. 320,000 compounds, 1% hits. AID 2716, 2010. S. cerevisiae Mot1-301 growth rescue; percent above DMSO median, 100 means doubled;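 active means every valid replicate shows activation above 250% relative to neutral control wells; inactive means the rest, any valid replicate at or below 250%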;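 further: OY570 slx delta 5 strain wells were the positive control but not used for scaling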
ARFGAP1 inh – inhibitors of rat ARFGAP1 GAP activity, primary screen, biochemical, fluorescence polarization, GDP tracer; ADP-ribosylation factor GTPase-activating protein 1 (Rattus norvegicus), Q62848; Arfgap1-stimulated ARF1 GTP hydrolysis, GDP FP detection; inhibition, % at 16.5 µM; 360,000 compounds, 0.26% hits;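 active means inhibition above a per-plate limit, mean inhibition of low control wells plus 3 SD, cut at about 25% in these data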;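 further: 0% = DMSO wells with enzyme and 100% = wells lacking Arfgap1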
Target sequence (Q62848 1-136 limits assumed): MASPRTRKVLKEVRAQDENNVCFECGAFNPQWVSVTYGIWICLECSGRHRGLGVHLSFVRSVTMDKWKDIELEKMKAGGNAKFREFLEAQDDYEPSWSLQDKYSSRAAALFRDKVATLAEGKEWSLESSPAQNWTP
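Material: rat Arfgap1 GAP domain (His6, aa 1-136), purified enzyme. Also added: human ARF1(Δ1-17)-GTP substrate. Compound dosing: 16.5 µM single point, 1.26% DMSO. Timing: enzyme reaction 120 min at 25 °C after 20 min preincubation. Signal: GDP detection by fluorescence polarization. Read-out basis: percent inhibition of GAP-stimulated GDP formation, scaled between DMSO and no-Arfgap1 medians.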
Active calls of the source: *; x = no result given. An excerpt weighted towards active compounds, which were near 2.1% of everything screened.

SMILES | APOBEC3G inh | ASAP1 GAP inh | APOBEC3A inh | Statin myotox sup | Mot1-301 SUMO | ARFGAP1 inh
O=C(CSc1nnnn1-c1cccc2c1CCCC2)N1CCCCC1 | -4 | 1 | -4 | 105* | 1 | -7
CC(C)C(=O)Nc1ccc2c(c1)C(=O)N(C)[C@@H]1CC[C@H](CC(=O)NCc3ccc(F)cc3)O[C@@H]1CO2 | x | x | x | 1 | x | x
C=CCn1c(-c2ccccc2)c[nH]c1=S | 25 | 5 | -2 | -13 | 43 | -15
COc1cccc(S(=O)(=O)N(C)C[C@H]2Oc3ncc(C#CCN(C)C)cc3C(=O)N([C@H](C)CO)C[C@H]2C)c1 | x | x | x | -13 | x | x
CCCCc1c(O)nc(SCC(=O)NCC2CCCO2)[nH]c1=O (stereo not given) | -1 | -3 | -3 | 94* | -11 | -5
CNc1cc(-n2nc(C)cc2-c2ccccc2)ncn1 | -5 | 5 | -3 | 9 | -19 | -6
Cc1nc(CNC(=O)C2CCC(=O)N(CCc3ccc(Cl)cc3)C2)sc1C (stereo not given) | -5 | -1 | -4 | 2 | -9 | -10
Fc1ccc(NC(=S)Nc2ccc(F)c(Cl)c2)cc1Cl | 1 | x | 2 | 69* | -9 | x
Cc1ccc(S(=O)(=O)Nc2ccc3c(c2)CC(=O)N([C@@H](C)CO)C[C@@H](C)[C@H](CN(C)Cc2ccc(C(F)(F)F)cc2)O3)cc1 | x | x | x | 69* | x | x
COc1ccc(CCNC(=S)N2CCN(S(=O)(=O)c3cccc(F)c3)CC2)cc1 | -7 | -9 | -3 | 3 | 351* | -2
Nc1ncnc(Nc2ccc(F)cc2)n1 | -6 | 1 | -2 | x | 7 | 1
CCC(Sc1nc(C)cc(C)n1)C(=O)NC1=NN=C(c2ccc(C)cc2)CS1 (stereo not given) | -1 | 3 | 0 | 83* | 16 | -4
CO[C@H]1CN(C)C(=O)c2ccc(NC(=O)C3CCC3)cc2OC[C@H](C)N(Cc2ccncc2)C[C@@H]1C | x | x | x | -3 | x | x
Cn1c(-c2ccc(F)cc2)cnc1NCc1ccc(F)cc1 | 1 | 13 | 3 | 122* | 7 | 6
Nc1nc2n[nH]nc2c(=O)[nH]1 | -2 | 4 | 3 | 90* | 15 | -1
COc1cc(C)c(-c2cc(C(=O)O)c(C)o2)cc1C(C)C | -2 | 5 | -2 | 95* | -30 | -9
CCCNC(=O)N(C)C[C@@H]1Oc2ncc(-c3ccc(F)cc3)cc2C(=O)N([C@H](C)CO)C[C@H]1C | x | x | x | -7 | x | x
CCCSc1nnc(CN2CCOCC2)n1C | -6 | 7 | 8 | 111* | x | 3
C[C@H](CO)N1C[C@H](C)[C@H](CN(C)C(=O)Nc2ccc(F)cc2)Oc2ncc(-c3ccc(C#N)cc3)cc2C1=O | x | x | x | -8 | x | x
CCC(C)(CCNC(=O)Cc1ccccc1)c1ccccc1OC (stereo not given) | -8 | 8 | -3 | 121* | 533 | 3
CCC(=O)N1[C@@H]2c3cccc(=O)n3C[C@@H]2[C@@H](CO)[C@@H]1C(=O)NC1CCCCC1 | x | x | x | -10 | x | x
O=C(Cc1cn2ccsc2n1)Nc1ccccc1Oc1ccccc1 | 1 | -3 | 2 | 101* | 131 | 2
COc1ccc(C(=O)Nc2ccc3c(c2)C(=O)N(C)C[C@@H](OC)[C@@H](C)CN(C(C)=O)[C@@H](C)CO3)cc1 | x | x | x | -21 | x | x
CCC(=O)NC[C@@H]1[C@H](c2ccccc2)[C@H](CO)N1C(=O)C1CC1 | x | x | x | -4 | x | x
C[C@@H]1CN([C@@H](C)CO)C(=O)Cc2cc(NC(=O)CCN3CCOCC3)ccc2O[C@H]1CN(C)S(C)(=O)=O | x | x | x | -22 | x | x
SMILES | APOBEC3G inh | ASAP1 GAP inh | APOBEC3A inh | Statin myotox sup | Mot1-301 SUMO | ARFGAP1 inh
CCOC(=O)CN1CC23C=CC(O2)C(C(=O)NC2CCCCC2)C3C1=O (stereo not given) | -1 | -10 | 1 | 108* | 152 | 11
C[C@H](CO)N1C[C@H](C)[C@H](CN(C)C(=O)c2cnccn2)Oc2ncc(/C=C/c3ccccc3)cc2C1=O | x | x | x | 11 | x | x
CCCNC(=O)C[C@@H]1C[C@@H]2c3cc(NC(=O)c4cccnc4)ccc3O[C@@H]2[C@H](CO)O1 | x | x | x | -5 | x | x
CCCCNS(=O)(=O)c1ccc2nc(SCC(=O)Nc3sccc3C#N)[nH]c2c1 | -6 | 27* | -1 | x | -24 | 23
O=[N+]([O-])c1ccc(NN=Cc2cccc(O)c2)nc1 | x | 7 | x | 14 | x | 16
CS(=O)(=O)c1nc(S(=O)(=O)c2ccc(Cl)cc2)c(N2CCC(O)CC2)s1 | 2 | -11 | -2 | 85* | 7 | 13
CCn1cc(C(=O)N[C@H](C)c2ccccc2)c(=O)c2cc(F)c(N3CCN(C)CC3)cc21 | -9 | 15 | -2 | x | 815* | 5
CCCn1c(/N=C/c2ccccc2O)nc2ccccc21 | -3 | 1 | 1 | -18 | 181 | 1
O=C(N[C@@H]1C=C[C@H](CC(=O)N2CCOCC2)O[C@@H]1CO)c1ccccn1 | x | x | x | -7 | x | x
CCOCCN1CCN(c2c(CC)c(C)nc3cc(-c4cc(OC)cc(OC)c4)nn23)CC1 | -3 | 5 | -3 | 99* | 8 | -2
O=C(c1cccc(-c2nnc(-c3ccccc3)o2)c1)N1CCCCC1 | 2 | -4 | 3 | 121* | x | 1
Cc1ccc(N(C(=O)Cn2nnc3ccccc32)C(C(=O)NCc2ccco2)c2ccc(C)o2)cc1 (stereo not given) | x | 2 | x | 130* | x | -14
COc1ccc(S(=O)(=O)Nc2cccc3c2O[C@H](CN(C)Cc2ccc(Oc4ccccc4)cc2)[C@H](C)CN([C@@H](C)CO)C3=O)cc1 | x | x | x | -28 | x | x
Cc1ccc(S(=O)(=O)N(C)C[C@@H]2Oc3c(NS(=O)(=O)c4ccc(Cl)cc4)cccc3C(=O)N([C@H](C)CO)C[C@@H]2C)cc1 | x | x | x | -19 | x | x
CN1CCN(CCN2CCn3c2nc2ccccc23)CC1 | -2 | 1 | -4 | 81* | -1 | 9
O=C(NCc1ccco1)C(c1ccc(F)cc1)N(Cc1cccnc1)C(=O)Cn1nnc2ccccc21 (stereo not given) | 0 | -4 | -1 | 102* | -24 | 0
